Legend:
[1] = Half-life in 4:6 acetone/ 1.0 M HEPES buffer, pH 7.4, 37 degree celsius; format: ADME
Procedure, shortened: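 Generation of 4 from the 4-hydroxy compounds followed by ³¹P NMR in 4:6 acetone/1.0 M HEPES, pH 7.4, 37 °C; half-time of phosphoramide mustard release recorded.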

P388 [2] = test: In vitro antitumor activity against cyclophosphamide-resistant P388/CP cells; format: functional, Mus musculus
Procedure, shortened: (§1)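 Clonogenic assay on L1210 and P388 leukemia cells, wild-type (/O) and cyclophosphamide-resistant (/CP) lines, with 1-h drug exposure. LC99 is the concentration that cuts colony formation to 1% of control. It comes from linear regression of log survival vs concentration, at least three determinations.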

L1210 [3] = test: In vitro antitumor activity against cyclophosphamide-resistant L1210/CP cells; format: functional, Mus musculus; procedure, shortened: as §1
L1210 [4] = test: Resistance factor for LC99 of resistant (L1210/CP) to that of LC99 for wild type (L1210/0).; format: functional, Mus musculus
Procedure, shortened: (§2)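 Resistance factor is LC99 in the cyclophosphamide-resistant line divided by LC99 in the matching wild-type line. Each LC99 comes from a clonogenic assay with 1-h drug exposure, by linear regression of log survival vs concentration, at least three determinations.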

P388 [5] = test: In vitro antitumor activity against wild-type P388/0 cells; format: functional, Mus musculus; procedure, shortened: as §1
L1210 [6] = test: In vitro antitumor activity against wild-type L1210/0 cells; format: functional, Mus musculus; procedure, shortened: as §1
P388 [7] = test: Resistance factor for LC99 of resistant (P388/CP) to that of LC99 for wild type (P388/0).; format: functional, Mus musculus; procedure, shortened: as §2
L1210 [8] = test: In vivo antitumor activity against intraperitoneal murine wild type L1210 Leukemia cells at 510 umol/kg; format: functional, Mus musculus
Procedure, shortened: (§3)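 NCI L1210 protocol. Tumor propagated in DBA/2 mice; tests done in B6D2F1 mice, six per group, given 10⁶ L1210 cells ip. One ip dose of drug suspended in 2% (carboxymethyl)cellulose (or vehicle alone) given 24 h later. Survival followed daily for 30 days. %T/C = 100 × treated/control survival time.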

L1210 [9] = test: In vivo antitumor activity against intraperitoneal murine cyclophosphamide resistant L1210 Leukemia cells at 340 umol/kg; format: functional, Mus musculus; procedure, shortened: as §3
L1210 [10] = test: In vivo antitumor activity against intraperitoneal murine wild type L1210 Leukemia cells at 170 umol/kg; format: functional, Mus musculus; procedure, shortened: as §3
L1210 [11] = test: In vivo antitumor activity against intraperitoneal murine cyclophosphamide resistant L1210 Leukemia cells at 510 umol/kg; format: functional, Mus musculus; procedure, shortened: as §3
L1210 [12] = test: In vivo antitumor activity against intraperitoneal murine cyclophosphamide resistant L1210 Leukemia cells at 170 umol/kg; format: functional, Mus musculus; procedure, shortened: as §3
L1210 [13] = test: In vivo antitumor activity against intraperitoneal murine wild type L1210 Leukemia cells at 340 umol/kg; format: functional, Mus musculus; procedure, shortened: as §3
L1210 [14] = test: In vivo antitumor activity against intraperitoneal murine wild type L1210 Leukemia cells at 680 umol/kg; format: functional, Mus musculus; procedure, shortened: as §3
L1210 [15] = test: In vivo antitumor activity against intraperitoneal murine cyclophosphamide resistant L1210 Leukemia cells at 680 umol/kg; format: functional, Mus musculus; procedure, shortened: as §3

| Compound | half-life [1] [h] | LC99 (P388 [2]) [µM] | LC99 (L1210 [3]) [µM] | RF (L1210 [4]) | LC99 (P388 [5]) [µM] | LC99 (L1210 [6]) [µM] | RF (P388 [7]) | T/C (L1210 [8]) [%] | T/C (L1210 [9]) [%] | T/C (L1210 [10]) [%] | T/C (L1210 [11]) [%] | T/C (L1210 [12]) [%] | T/C (L1210 [13]) [%] | T/C (L1210 [14]) [%] | T/C (L1210 [15]) [%] |
| --- | --- | --- | --- | --- | --- | --- | --- | --- | --- | --- | --- | --- | --- | --- | --- |
| O=[P@]1(N(CCCl)CCCl)N[C@H](OO)C[C@@H](c2cccnc2)O1 | 1.75 | 34 | 56 | 1.6 | 33 | 36 | 1 | – | – | – | – | – | – | – | – |
| O=P1(N(CCCl)CCCl)NCCCO1 (stereo not given) [CYCLOPHOSPHAMIDE ANHYDROUS] | – | – | – | – | – | – | – | 208 | 95 | 150 | 110 | 105 | – | – | – |
| O=[P@]1(N(CCCl)CCCl)N[C@H](OO)C[C@@H](c2ccc(F)cc2)O1 | 3.42 | 5 | 8 | 1.2 | 6 | 7 | 1.2 | 188 | – | – | – | – | 163 | – | – |
| Cc1ccc([C@@H]2C[C@@H](OO)N[P@](=O)(N(CCCl)CCCl)O2)cc1 | 4 | 3 | 6 | 1.2 | 3 | 5 | 1 | 175 | – | – | – | – | 150 | 175 | – |
| CC(C)[C@@H]1C[C@@H](OO)N[P@](=O)(N(CCCl)CCCl)O1 | > 8.33 | – | 86 | 1 | 61 | 110 | 0.7 | – | – | – | – | – | – | – | – |
| O=P1(N(CCCl)CCCl)NC(OO)CCO1 (stereo not given) [PERFOSFAMIDE] | 0.25 | 60 | 140 | 17 | 6 | 8 | 10 | – | 110 | 140 | – | 115 | 171 | – | – |
| C[C@@H]1C[C@@H](OO)N[P@](=O)(N(CCCl)CCCl)O1 | > 8.33 | 69 | 180 | 4.6 | 26 | 39 | 2.7 | – | – | – | – | – | 138 | – | – |
| O=[P@]1(N(CCCl)CCCl)N[C@H](OO)C[C@@H](c2ccncc2)O1 | 1.83 | 23 | 57 | 1.1 | 44 | 53 | 0.5 | 160 | 131 | 130 | 138 | 119 | 150 | 190 | 150 |
| O=[P@]1(N(CCCl)CCCl)N[C@H](OO)C[C@@H](c2ccccc2)O1 | 2.17 | 15 | 29 | 3.2 | 6 | 9 | 2.5 | – | – | 117 | – | – | 144 | – | – |
| O=[N+]([O-])c1ccc([C@@H]2C[C@@H](OO)N[P@](=O)(N(CCCl)CCCl)O2)cc1 | 3.17 | 3 | 8 | 1 | 7 | 8 | 0.4 | 185 | – | – | – | – | 163 | 205 | – |
| O=[P@@]1(N(CCCl)CCCl)N[C@H](OO)C[C@@H](c2ccccc2)O1 | 1.53 | 21 | 26 | 1.3 | 16 | 20 | 1.3 | – | – | – | – | – | – | – | – |
| O=[P@]1(N(CCCl)CCCl)N[C@H](OO)C[C@@H](CCc2ccccc2)O1 | > 8.33 | 5 | 9 | 0.7 | 10 | 13 | 0.5 | – | – | – | – | – | 106 | – | – |

— ChEMBL document CHEMBL1125770, “Synthesis and antitumor properties of activated cyclophosphamide analogues” (J Med Chem, 1991)
